≈ marks a conversion by molar mass, not a printed value. Calls of active or inactive are those of the source. The rule behind the calls is not given here.
Legend:
Lactobacillus gasseri = assay: Antibacterial activity against Lactobacillus gasseri HM400 assessed as inhibition of bacterial growth; format: toxicity, organism-based
[1] = Antifungal activity against Cryptococcus gattii NR 43216 assessed as inhibition of fungal growth incubated for 48 hrs by broth microdilution method; format: functional, Cryptococcus gattii VGI
Summary of the method: (§1)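 Broth microdilution per CLSI guidelines against clinical isolates, incubated at 35 °C for 24 h (Candida, Aspergillus) or 48 h (Cryptococcus). MIC was the lowest concentration giving 50% growth inhibition.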

Cryptococcus neoformans [2] = assay: Antibiofilm activity against Cryptococcus neoformans NR 41300 assessed as inhibition of biofilm formation at 0.5xMIC measured after 48 hrs by crystal violet staining based analysis; format: functional
Summary of the method: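 Overnight C. neoformans was washed twice in PBS and adjusted to 105 cells per mL in RPMI. Cells were exposed to compound at 0.5 × MIC for 48 h at 35 °C. Biofilm was rinsed, dried, stained with 0.1% crystal violet, and the dye extracted with glacial acetic acid; OD595 readout.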

Pichia kudriavzevii [3] = assay: Antifungal activity against Candida krusei ATCC 34135 assessed as inhibition of fungal growth incubated for 24 hrs by broth microdilution method; format: functional; summary of the method: as §1
[4] = Antibacterial activity against Lactobacillus crispatus HM370 assessed as inhibition of bacterial growth; format: toxicity
Cryptococcus neoformans [5] = assay: Antifungal activity against Cryptococcus neoformans NR 48770 assessed as inhibition of fungal growth incubated for 48 hrs by broth microdilution method; format: functional
Summary of the method: (§2)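 Clinical isolate; CLSI broth microdilution over a range of concentrations (media listed: RPMI 1640, MOPS, YPD). MIC read as lowest concentration inhibiting growth by 50% after 48 h incubation at 35 °C.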

Nakaseomyces glabratus [6] = assay: Antifungal activity against Candida glabrata ATCC MYA2950 assessed as inhibition of fungal growth incubated for 24 hrs by broth microdilution method; format: functional
Summary of the method: (§3)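 Clinical isolate; CLSI broth microdilution over a range of concentrations (media listed: RPMI 1640, MOPS, YPD). MIC taken as lowest concentration giving 50% growth inhibition after 24 h at 35 °C.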

Candida parapsilosis [7] = assay: Antifungal activity against Candida parapsilosis CAB 502638 assessed as inhibition of fungal growth incubated for 24 hrs by broth microdilution method; format: functional; conditions: Lodderomyces parapsilosis; summary of the method: as §1
Cryptococcus neoformans [8] = assay: Antifungal activity against Cryptococcus neoformans NR 41299 assessed as inhibition of fungal growth incubated for 48 hrs by broth microdilution method; format: functional; summary of the method: as §2
Cryptococcus neoformans [9] = assay: Antifungal activity against Cryptococcus neoformans NR 41300 assessed as inhibition of fungal growth incubated for 48 hrs by broth microdilution method; format: functional; summary of the method: as §2
[Candida] auris [10] = Antifungal activity against Candida auris 381 assessed as inhibition of fungal growth incubated for 24 hrs by broth microdilution method; format: functional; conditions: Candidozyma auris; summary of the method: as §3
Nakaseomyces glabratus [11] = assay: Antifungal activity against Candida glabrata ATCC 66032 assessed as inhibition of fungal growth incubated for 24 hrs by broth microdilution method; format: functional; summary of the method: as §3
[12] = Antifungal activity against Cryptococcus gattii NR 43213 assessed as inhibition of fungal growth incubated for 48 hrs by broth microdilution method; format: functional, Cryptococcus gattii VGI; summary of the method: as §1
Candida albicans [13] = assay: Antifungal activity against Candida albicans NR 29448 assessed as inhibition of fungal growth incubated for 24 hrs by broth microdilution method; format: functional; summary of the method: as §3
Cryptococcus neoformans [14] = assay: Antifungal activity against Cryptococcus neoformans NR 48767 assessed as inhibition of fungal growth incubated for 48 hrs by broth microdilution method; format: functional; summary of the method: as §2
Candida parapsilosis [15] = assay: Antifungal activity against Candida parapsilosis ATCC 22019 assessed as inhibition of fungal growth incubated for 24 hrs by broth microdilution method; format: functional; conditions: Lodderomyces parapsilosis; summary of the method: as §3
Cryptococcus neoformans [16] = assay: Antifungal activity against Cryptococcus neoformans NR 48771 assessed as inhibition of fungal growth incubated for 48 hrs by broth microdilution method; format: functional; summary of the method: as §2
Cryptococcus neoformans [17] = assay: Anti-cryptococcal activity against Cryptococcus neoformans NR 41300 infected in mouse J774 cells assessed as log reduction of intracellular fungal colony forming unit at 4 ug/ml measured after 24 hrs; format: functional; conditions: dose 4 µg/ml
Summary of the method: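 C. neoformans NR-41300 was grown 48 h in YPD, washed, and used to infect J774 macrophages at MOI ~100:1 for 1 h, followed by PBS washes. Compounds at 4 μg mL−1 (triplicate) were applied for 22 h at 37 °C, 5% CO2. Extracellular yeast were killed with amphotericin B 1 μg mL−1 for 1 h. Cells were lysed in 0.1% Triton X-100 and plated on YPD agar for 48 h at 37 °C; readout log10 CFU mL−1.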

Cryptococcus neoformans [18] = assay: Antifungal activity against Cryptococcus neoformans NR 48773 assessed as inhibition of fungal growth incubated for 48 hrs by broth microdilution method; format: functional; summary of the method: as §2
[Candida] auris [19] = Antifungal activity against Candida auris 382 assessed as inhibition of fungal growth incubated for 24 hrs by broth microdilution method; format: functional; conditions: Candidozyma auris; summary of the method: as §3
Cryptococcus neoformans [20] = assay: Antifungal activity against Cryptococcus neoformans NR 41298 assessed as inhibition of fungal growth incubated for 48 hrs by broth microdilution method; format: functional; summary of the method: as §2
Candida albicans [21] = assay: Antifungal activity against wild type Candida albicans SC5314 assessed as inhibition of fungal growth; format: functional
[22] = Antifungal activity against Cryptococcus gattii NR 43209 assessed as inhibition of fungal growth incubated for 48 hrs by broth microdilution method; format: functional, Cryptococcus gattii VGI; summary of the method: as §1
[23] = Antibacterial activity against Lactobacillus casei HM334 assessed as inhibition of bacterial growth; format: toxicity; conditions: lacticaseibacillus casei
[24] = Antifungal activity against Cryptococcus gattii NR 43214 assessed as inhibition of fungal growth incubated for 48 hrs by broth microdilution method; format: functional, Cryptococcus gattii VGI; summary of the method: as §1
Pichia kudriavzevii [25] = assay: Antifungal activity against Candida krusei CAB 396420 assessed as inhibition of fungal growth incubated for 24 hrs by broth microdilution method; format: functional; summary of the method: as §1
[26] = Antifungal activity against Cryptococcus gattii NR 43210 assessed as inhibition of fungal growth incubated for 48 hrs by broth microdilution method; format: functional, Cryptococcus gattii VGI; summary of the method: as §1
[Candida] auris [27] = Antifungal activity against Candida auris 383 assessed as inhibition of fungal growth incubated for 24 hrs by broth microdilution method; format: functional; conditions: Candidozyma auris; summary of the method: as §3
Candida albicans [28] = assay: Antifungal activity against Candida albicans ATCC 10231 assessed as inhibition of fungal growth incubated for 24 hrs by broth microdilution method; format: functional; summary of the method: as §1
Aspergillus fumigatus [29] = assay: Antifungal activity against Aspergillus fumigatus NR 35304 assessed as inhibition of fungal growth incubated for 24 hrs by broth microdilution method; format: functional; summary of the method: as §1
Aspergillus fumigatus [30] = assay: Antifungal activity against Aspergillus fumigatus NR 35303 assessed as inhibition of fungal growth incubated for 24 hrs by broth microdilution method; format: functional; summary of the method: as §1
Escherichia coli [31] = assay: Antibacterial activity against wild type Escherichia coli BW25113 assessed as inhibition of bacterial growth; format: functional
Escherichia coli [32] = assay: Antibacterial activity against Escherichia coli JW55031 harboring tolC mutant assessed as inhibition of bacterial growth; format: functional
Clostridioides difficile = assay: Antibacterial activity against Clostridium difficile ATCC BAA1870 assessed as inhibition of bacterial growth; format: functional
Staphylococcus aureus = assay: Antibacterial activity against Methicillin-resistant Staphylococcus aureus USA300 assessed as inhibition of bacterial growth; format: functional
Vero = assay: Cytotoxicity against African green monkey Vero cells assessed as inhibition of cell viability at 16 ug/ml incubated for 2 hrs by MTS assay; format: toxicity, cell-based; conditions: chlorocebus sabaeus, dose 16 µg/ml
[33] = Cytotoxicity against African green monkey Vero cells assessed as inhibition of cell viability incubated for 2 hrs by MTS assay; format: toxicity, cell-based; conditions: chlorocebus sabaeus
Summary of the method: (§4)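 Vero cells were grown in MEM with 10% FBS, 1 mM sodium pyruvate and penicillin–streptomycin, then exposed to compounds for 2 h at 37 °C, 5% CO2, in triplicate. MTS was added for 3 h and OD490 read. Viability was expressed as % of DMSO-matched controls (mean ± SD).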

[34] = Cytotoxicity against African green monkey Vero cells assessed as cell viability at 8 ug/ml incubated for 2 hrs by MTS assay; format: toxicity, cell-based; conditions: chlorocebus sabaeus, at 8 µg/mL, read-out: Activity; summary of the method: as §4

Row | Compound | MIC (Lactobacillus gasseri) [µg/mL] | MIC [1] [µg/mL] | MIC (Pichia kudriavzevii [3]) [µg/mL] | MIC [4] [µg/mL] | MIC (Cryptococcus neoformans [5]) [µg/mL] | MIC (Nakaseomyces glabratus [6]) [µg/mL] | MIC (Candida parapsilosis [7]) [µg/mL] | MIC (Cryptococcus neoformans [8]) [µg/mL] | MIC (Cryptococcus neoformans [9]) [µg/mL] | MIC ([Candida] auris [10]) [µg/mL] | MIC (Nakaseomyces glabratus [11]) [µg/mL] | MIC [12] [µg/mL] | MIC (Candida albicans [13]) [µg/mL] | MIC (Cryptococcus neoformans [14]) [µg/mL] | MIC (Candida parapsilosis [15]) [µg/mL] | MIC (Cryptococcus neoformans [16]) [µg/mL] | MIC (Cryptococcus neoformans [18]) [µg/mL] | MIC ([Candida] auris [19]) [µg/mL] | MIC (Cryptococcus neoformans [20]) [µg/mL] | MIC (Candida albicans [21]) [µg/mL] | other results
1 | OC(Cn1cncn1)(Cn1cncn1)c1ccc(F)cc1F [FLUCONAZOLE] | > 128 | 2 (≈ 6.53 µM) | 16 (≈ 52.2 µM) | > 128 | 2 (≈ 6.53 µM) | 16 (≈ 52.2 µM) | 0.5 (≈ 1.63 µM) | 1 (≈ 3.27 µM) | 1 (≈ 3.27 µM) | 2 (≈ 6.53 µM) | 8 (≈ 26.1 µM) | 2 (≈ 6.53 µM) | > 128 | 1 (≈ 3.27 µM) | 1 (≈ 3.27 µM) | 2 (≈ 6.53 µM) | 2 (≈ 6.53 µM) | 64 (≈ 209 µM) | 2 (≈ 6.53 µM) | 0.5 (≈ 1.63 µM) | Activity (Cryptococcus neoformans [2]): Active; Activity (Cryptococcus neoformans [17]): 0.25 log10CFU/ml; MIC [22]: 4 µg/mL (≈ 13.1 µM); MIC [23]: > 128 µg/mL; MIC [24]: 1 µg/mL (≈ 3.27 µM); MIC (Pichia kudriavzevii [25]): 16 µg/mL (≈ 52.2 µM); MIC [26]: 4 µg/mL (≈ 13.1 µM); MIC ([Candida] auris [27]): 64 µg/mL (≈ 209 µM); MIC (Candida albicans [28]): 1 µg/mL (≈ 3.27 µM)
2 | CCC(C)n1ncn(-c2ccc(N3CCN(c4ccc(OCC5COC(Cn6cncn6)(c6ccc(Cl)cc6Cl)O5)cc4)CC3)cc2)c1=O (stereo unspecified) [ITRACONAZOLE] | – | – | – | – | – | – | – | – | – | – | – | – | – | – | – | – | – | – | – | – | MIC (Aspergillus fumigatus [29]): 1 µg/mL (≈ 1.42 µM); MIC (Aspergillus fumigatus [30]): 1 µg/mL (≈ 1.42 µM)
3 | Cc1nc(-c2ccc3ccccc3c2)sc1-c1nnc(N2CCCCC2CN)o1 (stereo unspecified) | – | – | – | – | – | – | – | – | – | – | – | – | – | – | – | – | – | – | – | > 64 | MIC (Escherichia coli [31]): > 64 µg/mL; MIC (Escherichia coli [32]): > 64 µg/mL; MIC (Clostridioides difficile): 32 µg/mL (≈ 78.9 µM); MIC (Staphylococcus aureus): > 64 µg/mL
4 | C[C@@H]1[C@H](O)[C@@H](C)/C=C/C=C/C=C/C=C/C=C/C=C/C=C/[C@H](O[C@@H]2O[C@H](C)[C@@H](O)[C@H](N)[C@@H]2O)C[C@@H]2O[C@](O)(C[C@@H](O)C[C@@H](O)[C@H](O)CC[C@@H](O)C[C@@H](O)CC(=O)O[C@H]1C)C[C@H](O)[C@H]2C(=O)O [AMPHOTERICIN B] | > 128 | 1 (≈ 1.08 µM) | 2 (≈ 2.16 µM) | > 128 | 1 (≈ 1.08 µM) | 1 (≈ 1.08 µM) | 0.5 (≈ 0.541 µM) | 1 (≈ 1.08 µM) | 1 (≈ 1.08 µM) | 0.5 (≈ 0.541 µM) | 2 (≈ 2.16 µM) | 1 (≈ 1.08 µM) | 1 (≈ 1.08 µM) | 1 (≈ 1.08 µM) | 0.5 (≈ 0.541 µM) | 1 (≈ 1.08 µM) | 1 (≈ 1.08 µM) | 1 (≈ 1.08 µM) | 1 (≈ 1.08 µM) | 1 (≈ 1.08 µM) | Activity (Vero): Toxic; MIC [22]: 1 µg/mL (≈ 1.08 µM); MIC [23]: > 128 µg/mL; MIC [24]: 1 µg/mL (≈ 1.08 µM); CC50 at 2 h [33]: ~8 µg/mL (≈ 8.66 µM); MIC (Pichia kudriavzevii [25]): 2 µg/mL (≈ 2.16 µM); MIC [26]: 1 µg/mL (≈ 1.08 µM); MIC ([Candida] auris [27]): 1 µg/mL (≈ 1.08 µM); MIC (Candida albicans [28]): 1 µg/mL (≈ 1.08 µM); viability at 2 h, 8 ug/ml [34]: 58%
5 | Cc1nc(-c2ccc3ccccc3c2)sc1-c1nnc(N2CCC(N)C2)o1 (stereo unspecified) | – | – | – | – | – | – | – | – | – | – | – | – | – | – | – | – | – | – | – | 8 (≈ 21.2 µM) | MIC (Escherichia coli [31]): > 64 µg/mL; MIC (Escherichia coli [32]): > 64 µg/mL; MIC (Clostridioides difficile): > 64 µg/mL; MIC (Staphylococcus aureus): > 64 µg/mL
